Test results: ChEMBL document CHEMBL4689842, “EUbOPEN Chemogenomics Library wave 1” (2021)

Test system: Fibroblast
Test: Multiplex assay against human fibroblast
Assay type: toxicity, cell-based
In short: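 Phenotypes for tubulin, mitochondrial mass and membrane permeability are expressed as per cents of healthy-nucleus cells. Cells were stained live at seeding with Hoechst33342, BioTracker Green Microtubule Cytoskeleton Dye, MitoTracker Red and Annexin V Alexa Fluor 680, then imaged after compound addition on a CQ1 microscope at 37°C and 5% CO2. Machine-learning gating in CellPathfinder separated Hoechst high-intensity objects from normal cells, divided normal cells by nuclear state (healthy, pyknosed, fragmented) and divided pyknosed cells into mitotic or apoptotic.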

[1] = 12 h, 1 µM, compound concentration 1 uM, replicate 1
[2] = 12 h, 1 µM, compound concentration 1 uM, replicate 2
[3] = 12 h, 10 µM, compound concentration 10 uM, replicate 1
[4] = 12 h, 10 µM, compound concentration 10 uM, replicate 2
[5] = 24 h, 1 µM, compound concentration 1 uM, replicate 1
[6] = 24 h, 1 µM, compound concentration 1 uM, replicate 2
[7] = 24 h, 10 µM, compound concentration 10 uM, replicate 1
[8] = 24 h, 10 µM, compound concentration 10 uM, replicate 2
[9] = 48 h, 1 µM, compound concentration 1 uM, replicate 1
[10] = 48 h, 1 µM, compound concentration 1 uM, replicate 2
[11] = 48 h, 10 µM, compound concentration 10 uM, replicate 1
[12] = 48 h, 10 µM, compound concentration 10 uM, replicate 2

CN1CCN(CCOc2cc(OC3CCOCC3)c3c(Nc4c(Cl)ccc5c4OCO5)ncnc3c2)CC1 [SARACATINIB]
Population Apoptotic (%) [1]: 59%
Population Fragmented Nuclei (%) [1]: 22%
Population Healthy Nuclei (%) [1]: 49%
Population Hoechst High Intensity Objects (%) [1]: 10%
Population Membrane Permeable-Phenotype (%) [1]: 24%
Population Mitochondria Different-Phenotype (%) [1]: 9%
Population Mitotic Cells (%) [1]: 40%
Population Normal (%) [1]: 89%
Population Pyknosed Nuclei (%) [1]: 27%
Population Tubulin-Different-Phenotype (%) [1]: 43%
Population Apoptotic (%) [2]: 70%
Population Fragmented Nuclei (%) [2]: 9%
Population Healthy Nuclei (%) [2]: 72%
Population Membrane Permeable-Phenotype (%) [2]: 0%
Population Mitochondria Different-Phenotype (%) [2]: 23%
Population Mitotic Cells (%) [2]: 30%
Population Normal (%) [2]: 90%
Population Pyknosed Nuclei (%) [2]: 18%
Population Tubulin-Different-Phenotype (%) [2]: 10%
Population Apoptotic (%) [3]: 60%
Population Fragmented Nuclei (%) [3]: 20%
Population Healthy Nuclei (%) [3]: 57%
Population Hoechst High Intensity Objects (%) [3]: 13%
Population Membrane Permeable-Phenotype (%) [3]: 16%
Population Mitochondria Different-Phenotype (%) [3]: 21%
Population Mitotic Cells (%) [3]: 39%
Population Normal (%) [3]: 86%
Population Pyknosed Nuclei (%) [3]: 21%
Population Tubulin-Different-Phenotype (%) [3]: 91%
Population Apoptotic (%) [4]: 75%
Population Fragmented Nuclei (%) [4]: 9%
Population Healthy Nuclei (%) [4]: 71%
Population Hoechst High Intensity Objects (%) [4]: 7%
Population Membrane Permeable-Phenotype (%) [4]: 21%
Population Mitochondria Different-Phenotype (%) [4]: 100%
Population Mitotic Cells (%) [4]: 25%
Population Normal (%) [4]: 92%
Population Pyknosed Nuclei (%) [4]: 18%
Population Tubulin-Different-Phenotype (%) [4]: 100%
Population Apoptotic (%) [5]: 47%
Population Fragmented Nuclei (%) [5]: 22%
Population Healthy Nuclei (%) [5]: 61%
Population Hoechst High Intensity Objects (%) [5]: 12%
Population Membrane Permeable-Phenotype (%) [5]: 17%
Population Mitochondria Different-Phenotype (%) [5]: 6%
Population Mitotic Cells (%) [5]: 52%
Population Normal (%) [5]: 87%
Population Pyknosed Nuclei (%) [5]: 16%
Population Tubulin-Different-Phenotype (%) [5]: 35%
Population Apoptotic (%) [6]: 50%
Population Fragmented Nuclei (%) [6]: 14%
Population Healthy Nuclei (%) [6]: 67%
Population Hoechst High Intensity Objects (%) [6]: 8%
Population Membrane Permeable-Phenotype (%) [6]: 6%
Population Mitochondria Different-Phenotype (%) [6]: 13%
Population Mitotic Cells (%) [6]: 50%
Population Normal (%) [6]: 91%
Population Pyknosed Nuclei (%) [6]: 18%
Population Tubulin-Different-Phenotype (%) [6]: 4%
Population Apoptotic (%) [7]: 50%
Population Fragmented Nuclei (%) [7]: 32%
Population Healthy Nuclei (%) [7]: 57%
Population Hoechst High Intensity Objects (%) [7]: 26%
Population Membrane Permeable-Phenotype (%) [7]: 11%
Population Mitochondria Different-Phenotype (%) [7]: 22%
Population Mitotic Cells (%) [7]: 50%
Population Normal (%) [7]: 73%
Population Pyknosed Nuclei (%) [7]: 10%
Population Tubulin-Different-Phenotype (%) [7]: 89%
Population Apoptotic (%) [8]: 85%
Population Fragmented Nuclei (%) [8]: 11%
Population Healthy Nuclei (%) [8]: 54%
Population Hoechst High Intensity Objects (%) [8]: 8%
Population Membrane Permeable-Phenotype (%) [8]: 21%
Population Mitochondria Different-Phenotype (%) [8]: 96%
Population Mitotic Cells (%) [8]: 14%
Population Normal (%) [8]: 91%
Population Pyknosed Nuclei (%) [8]: 34%
Population Tubulin-Different-Phenotype (%) [8]: 93%
Population Apoptotic (%) [9]: 55%
Population Fragmented Nuclei (%) [9]: 40%
Population Healthy Nuclei (%) [9]: 52%
Population Hoechst High Intensity Objects (%) [9]: 10%
Population Membrane Permeable-Phenotype (%) [9]: 11%
Population Mitochondria Different-Phenotype (%) [9]: 2%
Population Mitotic Cells (%) [9]: 44%
Population Normal (%) [9]: 89%
Population Pyknosed Nuclei (%) [9]: 6%
Population Tubulin-Different-Phenotype (%) [9]: 31%
Population Apoptotic (%) [10]: 66%
Population Fragmented Nuclei (%) [10]: 31%
Population Healthy Nuclei (%) [10]: 66%
Population Hoechst High Intensity Objects (%) [10]: 41%
Population Membrane Permeable-Phenotype (%) [10]: 15%
Population Mitochondria Different-Phenotype (%) [10]: 1%
Population Mitotic Cells (%) [10]: 33%
Population Normal (%) [10]: 58%
Population Pyknosed Nuclei (%) [10]: 2%
Population Tubulin-Different-Phenotype (%) [10]: 51%
Population Apoptotic (%) [11]: 71%
Population Fragmented Nuclei (%) [11]: 31%
Population Healthy Nuclei (%) [11]: 62%
Population Hoechst High Intensity Objects (%) [11]: 35%
Population Membrane Permeable-Phenotype (%) [11]: 8%
Population Mitochondria Different-Phenotype (%) [11]: 13%
Population Mitotic Cells (%) [11]: 28%
Population Normal (%) [11]: 64%
Population Pyknosed Nuclei (%) [11]: 6%
Population Tubulin-Different-Phenotype (%) [11]: 89%
Population Apoptotic (%) [12]: 0%
Population Fragmented Nuclei (%) [12]: 44%
Population Healthy Nuclei (%) [12]: 55%
Population Hoechst High Intensity Objects (%) [12]: 27%
Population Membrane Permeable-Phenotype (%) [12]: 12%
Population Mitochondria Different-Phenotype (%) [12]: 23%
Population Mitotic Cells (%) [12]: 0%
Population Normal (%) [12]: 72%
Population Pyknosed Nuclei (%) [12]: 0%
Population Tubulin-Different-Phenotype (%) [12]: 93%

Cc1nc(-c2ccc(-c3ccc(C(=O)N4CCc5cc6c(cc54)C4(CCN(C)CC4)CO6)cc3)c(C)c2)no1 [SB-224289]
Population Apoptotic (%) [1]: 66%
Population Fragmented Nuclei (%) [1]: 35%
Population Healthy Nuclei (%) [1]: 33%
Population Hoechst High Intensity Objects (%) [1]: 7%
Population Membrane Permeable-Phenotype (%) [1]: 18%
Population Mitochondria Different-Phenotype (%) [1]: 25%
Population Mitotic Cells (%) [1]: 33%
Population Normal (%) [1]: 92%
Population Pyknosed Nuclei (%) [1]: 31%
Population Tubulin-Different-Phenotype (%) [1]: 75%
Total Cell Count [1]: 188
Population Apoptotic (%) [2]: 28%
Population Fragmented Nuclei (%) [2]: 4%
Population Healthy Nuclei (%) [2]: 81%
Population Hoechst High Intensity Objects (%) [2]: 12%
Population Membrane Permeable-Phenotype (%) [2]: 10%
Population Mitochondria Different-Phenotype (%) [2]: 42%
Population Mitotic Cells (%) [2]: 71%
Population Normal (%) [2]: 87%
Population Pyknosed Nuclei (%) [2]: 14%
Population Tubulin-Different-Phenotype (%) [2]: 37%
Total Cell Count [2]: 65
Population Apoptotic (%) [3]: 71%
Population Fragmented Nuclei (%) [3]: 34%
Population Healthy Nuclei (%) [3]: 40%
Population Hoechst High Intensity Objects (%) [3]: 15%
Population Membrane Permeable-Phenotype (%) [3]: 5%
Population Mitochondria Different-Phenotype (%) [3]: 62%
Population Mitotic Cells (%) [3]: 28%
Population Normal (%) [3]: 84%
Population Pyknosed Nuclei (%) [3]: 24%
Population Tubulin-Different-Phenotype (%) [3]: 89%
Total Cell Count [3]: 213
Population Apoptotic (%) [4]: 63%
Population Fragmented Nuclei (%) [4]: 7%
Population Healthy Nuclei (%) [4]: 77%
Population Hoechst High Intensity Objects (%) [4]: 11%
Population Membrane Permeable-Phenotype (%) [4]: 54%
Population Mitochondria Different-Phenotype (%) [4]: 100%
Population Mitotic Cells (%) [4]: 36%
Population Normal (%) [4]: 88%
Population Pyknosed Nuclei (%) [4]: 15%
Population Tubulin-Different-Phenotype (%) [4]: 100%
Total Cell Count [4]: 56
Population Apoptotic (%) [5]: 65%
Population Fragmented Nuclei (%) [5]: 32%
Population Healthy Nuclei (%) [5]: 41%
Population Hoechst High Intensity Objects (%) [5]: 14%
Population Membrane Permeable-Phenotype (%) [5]: 20%
Population Mitochondria Different-Phenotype (%) [5]: 27%
Population Mitotic Cells (%) [5]: 34%
Population Normal (%) [5]: 85%
Population Pyknosed Nuclei (%) [5]: 25%
Population Tubulin-Different-Phenotype (%) [5]: 79%
Total Cell Count [5]: 202
Population Apoptotic (%) [6]: 0%
Population Fragmented Nuclei (%) [6]: 15%
Population Healthy Nuclei (%) [6]: 77%
Population Hoechst High Intensity Objects (%) [6]: 9%
Population Membrane Permeable-Phenotype (%) [6]: 6%
Population Mitochondria Different-Phenotype (%) [6]: 38%
Population Mitotic Cells (%) [6]: 100%
Population Normal (%) [6]: 90%
Population Pyknosed Nuclei (%) [6]: 7%
Population Tubulin-Different-Phenotype (%) [6]: 22%
Total Cell Count [6]: 73
Population Apoptotic (%) [7]: 78%
Population Fragmented Nuclei (%) [7]: 35%
Population Healthy Nuclei (%) [7]: 25%
Population Hoechst High Intensity Objects (%) [7]: 17%
Population Membrane Permeable-Phenotype (%) [7]: 2%
Population Mitochondria Different-Phenotype (%) [7]: 61%
Population Mitotic Cells (%) [7]: 21%
Population Normal (%) [7]: 82%
Population Pyknosed Nuclei (%) [7]: 38%
Population Tubulin-Different-Phenotype (%) [7]: 66%
Total Cell Count [7]: 186
Population Apoptotic (%) [8]: 76%
Population Fragmented Nuclei (%) [8]: 16%
Population Healthy Nuclei (%) [8]: 56%
Population Hoechst High Intensity Objects (%) [8]: 11%
Population Membrane Permeable-Phenotype (%) [8]: 86%
Population Mitochondria Different-Phenotype (%) [8]: 100%
Population Mitotic Cells (%) [8]: 23%
Population Normal (%) [8]: 88%
Population Pyknosed Nuclei (%) [8]: 26%
Population Tubulin-Different-Phenotype (%) [8]: 100%
Total Cell Count [8]: 63
Population Apoptotic (%) [9]: 68%
Population Fragmented Nuclei (%) [9]: 44%
Population Healthy Nuclei (%) [9]: 46%
Population Hoechst High Intensity Objects (%) [9]: 21%
Population Membrane Permeable-Phenotype (%) [9]: 8%
Population Mitochondria Different-Phenotype (%) [9]: 6%
Population Mitotic Cells (%) [9]: 31%
Population Normal (%) [9]: 78%
Population Pyknosed Nuclei (%) [9]: 8%
Population Tubulin-Different-Phenotype (%) [9]: 50%
Total Cell Count [9]: 277
Population Apoptotic (%) [10]: 0%
Population Fragmented Nuclei (%) [10]: 48%
Population Healthy Nuclei (%) [10]: 50%
Population Hoechst High Intensity Objects (%) [10]: 27%
Population Membrane Permeable-Phenotype (%) [10]: 12%
Population Mitochondria Different-Phenotype (%) [10]: 3%
Population Mitotic Cells (%) [10]: 100%
Population Normal (%) [10]: 72%
Population Pyknosed Nuclei (%) [10]: 0%
Population Tubulin-Different-Phenotype (%) [10]: 56%
Total Cell Count [10]: 169
Population Apoptotic (%) [11]: 90%
Population Fragmented Nuclei (%) [11]: 46%
Population Healthy Nuclei (%) [11]: 21%
Population Hoechst High Intensity Objects (%) [11]: 33%
Population Membrane Permeable-Phenotype (%) [11]: 30%
Population Mitochondria Different-Phenotype (%) [11]: 50%
Population Mitotic Cells (%) [11]: 10%
Population Normal (%) [11]: 66%
Population Pyknosed Nuclei (%) [11]: 31%
Population Tubulin-Different-Phenotype (%) [11]: 85%
Total Cell Count [11]: 142
Population Apoptotic (%) [12]: 100%
Population Fragmented Nuclei (%) [12]: 47%
Population Healthy Nuclei (%) [12]: 15%
Population Hoechst High Intensity Objects (%) [12]: 29%
Population Membrane Permeable-Phenotype (%) [12]: 14%
Population Mitochondria Different-Phenotype (%) [12]: 85%
Population Mitotic Cells (%) [12]: 0%
Population Normal (%) [12]: 70%
Population Pyknosed Nuclei (%) [12]: 36%
Population Tubulin-Different-Phenotype (%) [12]: 71%
Total Cell Count [12]: 127
